Results as given in PubChem BioAssay AID688 (PCMD, 2007).
In all, about 27,000 compounds went through this assay and about 250 (0.93%) were called active.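 Rule for the calls: active = mutant luminescence inhibited past about 50% while wild type luminescence and mutant growth stay under set limits (limit read from the data); inconclusive = mutant versus wild type luminescence inhibition gap past a set limit; inactive = the rest.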 The list comes from a sample in which actives are over-represented; it also holds similar structures and randomly drawn compounds.

Assay: GCN4-lacZ reporter reduction in eIF2B-epsilon mutant yeast, primary screen, S. cerevisiae, eIF2B-epsilon R284H, Beta-Glo luminescence (AID 688)
Conditions: growth inhibition: measured here: mutant yeast growth, toxicity, concentration not given here; inhibition: stronger effect = higher value, screened at 25 µM (by protocol)
Procedure, shortened: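 Material: yeast eIF2B-epsilon R284H mutant carrying GCN4–beta-galactosidase fusion. Medium: YPD yeast growth medium. Incubation: 16 h growth with compound at 30 °C, 90 min Beta-Glo step. Signal: Beta-Glo luminescence plus absorbance at 595 nm. Evaluation: % inhibition of reporter signal and growth versus controls. Doses: 25 µM single dose.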

Structure (SMILES) | growth inhibition [%] | inhibition
COc1ccc(Nc2nc(=O)[nH]nc2C)cc1 | 20.6 | 25.8% (inactive)
O=C(c1cc2sccc2n1Cc1ccc(F)cc1)N1CCc2ccccc21 | 13.5 | 26.8% (inactive)
CCC(C(=O)NC1CCCC1)N(C(=O)c1snc(C(N)=O)c1N)c1ccc2c(c1)OCCO2 (centres undefined) | -13.6 | 52.4% (active)
O=C(CSc1nnc(-c2cccnc2)n1CCc1ccccc1)NCc1ccccc1 | – | -28.6% (inactive)
C=CCSC1=C(C#N)C(c2cc(Br)c(O)c(OC)c2)CC(=O)N1 (centres undefined) | -19.1 | 17.8% (inactive)
O=C(Nc1nncs1)c1cccc(S(=O)(=O)N2CCCCC2)c1 | -27.3 | -2.85% (inactive)
CCOC(=O)c1c(N)sc(C(C)=O)c1C | 19.1 | 2.16% (inactive)
CCCCNC(=O)C1CCCNC1=O (centres undefined) | 26.5 | 22.2% (inactive)
Nn1c(Cc2cccc3ccccc23)nnc1SCC(=O)N1CC(=O)Nc2ccccc21 | 7.35 | 9.26% (inactive)
CCOC(=O)CN1C(=O)C(=O)c2cc(C)ccc21 | -4.55 | 21.8% (inactive)
CC1(C)CC(=O)C=C(N2CCCC2)C1 | – | 30.3% (inactive)
Cc1ccc(-c2nnn(CC(=O)N(CCO)C(C(=O)NC(C)(C)C)c3ccncc3)n2)cc1 (centres undefined) | 14.8 | 23.7% (inactive)
CC(C)CC(N=C1NC(C)(C)Cc2ccccc21)C(=O)O (centres undefined) | 21.1 | 6.22% (inactive)
C[C@H](NC(=O)OC(C)(C)C)c1nnc(SCC(=O)Nc2ccc(Br)cc2)o1 | -11.1 | 14.5% (inactive)
Cc1cc(C)n(C(=O)CCNC(=O)c2ccccc2Cl)n1 | – | -0.54% (inactive)
COc1ccc(-n2nnnc2SCC(=O)Nc2ccccc2)cc1 | -13.6 | 0.65% (inactive)
Cc1nn(C)cc1CNC(=O)Nc1ccc(Cl)cc1 | -18.2 | -9.58% (inactive)
CCOC(=O)c1sc(C)c2c1NC(C)(c1cccc3ccccc13)NC2=O (centres undefined) | 2.7 | -8.97% (inactive)
CCOc1ccccc1NC(=O)C1CCCN(C(=O)Nc2ccccc2)C1 (centres undefined) | -12.5 | 25.3% (inactive)

Structure (SMILES) | growth inhibition [%] | inhibition
CC(C)(C)c1ccc(C(=O)NCC(=O)OCN2C(=O)c3ccccc3C2=O)cc1 | -3.45 | 13.3% (inactive)
Cc1nc(N2CCOCC2)nc2c1CCCC2 | 15 | 16.9% (inactive)
C=CCNC(=O)CCCC(=O)NCC=C | -4.76 | -58.7% (inactive)
Oc1ccc2ccc3cccc[n+]3c2c1 | -4.35 | 53.1% (active)
CCC(C(=O)NCc1ccc(OC)cc1)n1nc(C)n2c(cc3occc32)c1=O (centres undefined) | -9.52 | 47% (inactive)
CCc1nnc(NC(=O)CSc2nc3ccccc3c(=O)n2CCCOC)s1 | -4.35 | -1.74% (inactive)
Cc1ccc(S(=O)(=O)c2nc(NCCCn3ccnc3)sc2Cl)cc1 | 15.9 | 26% (inactive)
N#CCSc1nc2c(c(=O)n1Cc1ccccc1)C1(CCCC1)Cc1ccccc1-2 | – | 9.23% (inactive)
CCOC(=O)NC(C(F)(F)F)(C(F)(F)F)P(=O)(c1ccccc1)c1ccccc1 | -5.56 | -15.8% (inactive)
CCCCCCNCCn1cnc2c(N)ncnc21 | – | 37.2% (inactive)
COc1cc(OC)nc(NC(=O)CCl)n1 | -16.7 | 3.82% (inactive)
COCC(=O)Nc1ccc(Br)cc1 | -9.52 | -24.5% (inactive)
COc1ccc(OC)c(-n2nnnc2SCC(=O)Nc2cc(C)ccc2OC)c1 | -24.1 | 30.4% (inactive)
COCc1[nH][nH]c(=O)c1C=Nc1ccc(F)cc1F | 18.9 | 24.1% (inactive)
c1ccc(CCc2nc(-c3ccncc3)no2)cc1 | 15.2 | 50.4% (active)
CCSC1(SCC)N=C(N)C2(C#N)C(c3ccccc3)NC(C)=CC12C#N (centres undefined) | -8.11 | -35% (inactive)
COc1ccc(NC(=O)Nc2ccc3nc(C)c(C)nc3c2)cc1 | -13.5 | -3.08% (inactive)
CCCSC1=C(C#N)C(c2ccccc2C)C(C(=O)OC)C(=O)N1 (centres undefined) | 12 | -22.6% (inactive)
CC(C)(C)NC(=O)Cn1c(SCC(=O)Nc2nccs2)nc2ccccc21 | -29.4 | 0.21% (inactive)

Structure (SMILES) | growth inhibition [%] | inhibition
c1csc(-c2nc(-c3ccncc3)no2)c1 | 6.45 | 2.34% (inactive)
CC(C)n1c(-c2cccs2)nc2ccccc21 | 14.7 | 15% (inactive)
CC(C)(C)NC(=O)c1cc(NC(=O)c2ccco2)cc(NC(=O)c2ccco2)c1 | – | 11.3% (inactive)
Cc1nc2c(c(=O)n1Cc1ccco1)c1nc3ccccc3nc1n2Cc1ccccc1 | – | 16.6% (inactive)
COCc1nnc(NC(=O)CS(=O)(=O)Cc2ccccc2)s1 | -13.8 | 8.87% (inactive)
CCCCNS(=O)(=O)c1ccc(S(=O)(=O)n2cnc3ccccc32)cc1 | -31.6 | -22.7% (inactive)
CC(=O)NC1=NN(C(C)=O)C(C)(c2ccc(Cl)s2)S1 (centres undefined) | 6.67 | 44.3% (inactive)
CCCNC(=O)N1CCN(C(=O)NCCC)CC1 | 5.13 | 3.89% (inactive)
CCCc1nc2c3cnn(-c4cccc(Cl)c4)c3ncn2n1 | – | 17.9% (inactive)
COc1ccc(-n2c(SCC(=O)Nc3ccc4c(c3)OCO4)nnc2C(C)N2CCCCC2)cc1 (centres undefined) | -17.2 | 32% (inactive)
CCOc1ccccc1N=C1NC(=O)CS1 | – | -14.3% (inactive)
O=C(NC(C(=O)NCCN1CCOCC1)C12CC3CC(CC(C3)C1)C2)C1CCCCC1 (centres undefined) | 28.1 | 15.3% (inactive)
CCOc1ccc(S(=O)(=O)NCC2CCCO2)cc1 (centres undefined) | 5.88 | 10.3% (inactive)
Cc1c(Nc2nc3ccccc3nc2NS(=O)(=O)c2cccs2)c(=O)n(-c2ccccc2)n1C | 5 | -33.1% (inactive)
CCOc1ccc(NC(=O)CN2CCN(CC(=O)Nc3ccc(OC)cc3)CC2)cc1 | 9.09 | -13.6% (inactive)
CC1(C)CC(=O)C=C(NCCN2CCNCC2)C1 | 9.46 | 32.9% (inactive)
COCCNC(=O)COc1ccccc1C | 6.67 | 9.39% (inactive)
O=C(CSc1nnc(-c2ccccn2)n1-c1ccccc1)Nc1ccc2c(c1)OCO2 | -57.1 | 55.6% (active)
COC(=O)c1cccc(N(C(=O)c2ccco2)C(C(=O)NC2CCCC2)c2ccco2)c1 (centres undefined) | – | -17.9% (inactive)
